Measured values from ChEMBL document CHEMBL1126160, “Synthesis and structure-activity relationships of 7-diazabicycloalkylquinolones, including danofloxacin, a new quinolone antibacterial agent for veterinary medicine” (J Med Chem, 1992).
≈ marks a conversion by molar mass, not a printed value.

Legend:
Escherichia coli [1] = experiment: In vitro antibacterial activity against Aerobically grown Escherichia coli (51A538); assay type: functional
Method in brief: (§1)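 Agar dilution MICs. Aerobic strains were tested on brain heart infusion agar and incubated aerobically at 37 °C for 18–20 h.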

Pasteurella multocida [2] = experiment: In vitro antibacterial activity against Aerobically grown Pasteurella multocida (59A006); assay type: functional; method in brief: as §1
Staphylococcus aureus [3] = experiment: In vitro antibacterial activity against Aerobically grown Staphylococcus aureus (54B004); assay type: functional; method in brief: as §1
Phocaeicola vulgatus = experiment: In vitro antibacterial activity against anaerobically grown Bacteroides vulgatus (78D029); assay type: functional
Method in brief: (§2)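 Agar dilution MICs. Anaerobic strains were tested on tryptose agar with 5% bovine blood and incubated 48 h at 39 °C in an anaerobe chamber under N2/CO2/H2 (80:10:10).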

[4] = system: Actinobacillus pleuropneumoniae; experiment: In vitro antibacterial activity against anaerobically grown Actinobacillus pleuropneumoniae ([…]); assay type: functional; method in brief: as §2
[5] = In vitro evaluation for antibacterial activity against anaerobically grown Treponema hyodysenteriae (94A007); assay type: functional; conditions: Brachyspira hyodysenteriae
Salmonella enterica [6] = experiment: In vitro antibacterial activity against Aerobically grown Salmonella choleraesuis (58B015); assay type: functional
[7] = In vitro antibacterial activity against Aerobically grown Pasteurella haemolytica (59B018); assay type: functional; conditions: Mannheimia haemolytica; method in brief: as §1
Trueperella pyogenes = experiment: In vitro antibacterial activity against anaerobically grown Actinomyces pyogenes (14D002); assay type: functional; method in brief: as §2
Clostridium perfringens = experiment: microbe, parasite or virus in culture; assay type: functional
Escherichia coli [8] = experiment: Escherichia coli DNA cleavage endpoint value which is the minimum amount required (in micro g/mL) to induce detectable cleavage of supercoiled pBR322 substrate to linear form (gyrase); assay type: functional; conditions: read-out: MIC
Method in brief: (§3)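 DNA gyrase A and B subunits were purified from E. coli overproducers. About 2 units of holoenzyme were incubated with pBR322 in Tris-HCl pH 7.5 containing MgCl2, spermidine, DTT, 0.2 mM ATP, BSA and tRNA. Drug was added as 2-fold serial dilutions, and reactions ran for 60 min at 25 °C. Reactions were stopped with SDS and proteinase K, then run on agarose and stained with ethidium. The endpoint was the lowest concentration giving detectable linear DNA.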

[9] = system: Bordetella bronchiseptica; experiment: In vitro antibacterial activity against Aerobically grown Bordetella bronchiseptica (73A009); assay type: functional; method in brief: as §1
Pasteurella multocida [10] = experiment: In vitro antibacterial activity against aerobically grown Pasteurella multocida (59A006); assay type: functional; method in brief: as §1
Escherichia coli [11] = experiment: The Escherichia coli DNA cleavage endpoint value which is the minimum amount of compound required (micro g/mL) to induce detectable cleavage of supercoiled pBR322 substrate to the linear form (gyrase); assay type: functional; method in brief: as §3
[12] = system: Bordetella bronchiseptica; experiment: In vitro antibacterial activity against aerobically grown Bordetella bronchiseptica (73A009); assay type: functional; method in brief: as §1
Staphylococcus aureus [13] = experiment: In vitro antibacterial activity against aerobically grown Staphylococcus aureus (54B004); assay type: functional; method in brief: as §1
Salmonella enterica [14] = experiment: In vitro antibacterial activity against aerobically grown Salmonella choleraesuis (58B015); assay type: functional
Escherichia coli [15] = experiment: In vitro antibacterial activity against aerobically grown Escherichia coli (51A538); assay type: functional; method in brief: as §1
Escherichia coli [16] = experiment: In vivo protective dose was evaluated against Escherichia coli (51A266) in mouse(sc); assay type: functional; conditions: read-out: PD50
Method in brief: (§4)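 Female CF-1 mice (15 g), groups of 10, challenged ip with 0.5 mL bacterial suspension (P. multocida 59A006 or E. coli 51A266 at 3.0 × 10^8 cfu/mL; S. choleraesuis 58B010 at 8.5 × 10^2 cfu/mL). Drug given sc or po at 30 min, 4 h and 24 h after challenge; survival recorded at 96 h; PD50 by probit analysis.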

Pasteurella multocida [17] = experiment: In vivo protective dose was evaluated Pasteurella multocida (59A006) in mouse(po); assay type: functional; conditions: read-out: PD50; method in brief: as §4
Mannheimia haemolytica [18] = experiment: Compound was evaluated for minimum against Pasteurella haemolytica intramuscular dose administration; assay type: functional; conditions: im, read-out: MED
Method in brief: (§5)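 Calf and swine respiratory disease models. Calves received acetic acid intratracheally on the day before and on day 0, then an endotracheal challenge with P. haemolytica B280PA, about 5 × 10^8 cfu/mL. They were dosed im with a 2.5% or 5% solution in sterile water on days 0 and 1 (SID × 2). Pigs weighing 8.5–12.5 kg were challenged intranasally with A. pleuropneumoniae B316HM, 10^9 cfu/mL. They were dosed once within 1 h, either im (1% or 2.5% solution) or by gavage (0.5% solution). MED was the lowest dose giving significant reduction of lung pathology.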

[19] = system: Actinobacillus pleuropneumoniae; experiment: Compound was evaluated for minimum effective dose against Actinobacillus pleuropneumonia peroral dose administration; assay type: functional; conditions: po, read-out: MED; method in brief: as §5
Pasteurella multocida [20] = experiment: In vivo protective dose was evaluated Pasteurella multocida (59A006) in mouse(sc); assay type: functional; conditions: read-out: PD50; method in brief: as §4
[21] = system: Actinobacillus pleuropneumoniae; experiment: Compound was evaluated for minimum against Actinobacillus pleuropneumoniae intramuscular dose administration; conditions: im, read-out: MED
[22] = compound was evaluated for aqueous solubility at pH 7.2; assay type: physicochemical; conditions: buffer
Method in brief: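 Excess solid (~5 mg) shaken in 3 mL 0.05 M phosphate buffer pH 7.2 at 23 ± 1 °C in duplicate vials up to 3 days, pH readjusted to 7.2 after each sampling; filtered (0.45 nylon) samples analysed by HPLC.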

Pasteurella multocida [23] = experiment: In vivo protective dose was evaluated against Pasteurella multocida (59A006) in mouse(sc); assay type: functional; conditions: read-out: PD50; method in brief: as §4
[24] = system: Actinobacillus pleuropneumoniae; experiment: Compound was evaluated for minimum effective dose against Actinobacillus pleuropneumonia, intramuscular dose administration; conditions: im, read-out: MED
Mannheimia haemolytica [25] = experiment: Compound was evaluated for minimum effective dose against Pasteurella haemolytica, intramuscular dose administration; assay type: functional; conditions: im, read-out: MED
Method in brief: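 Calves acid-treated intratracheally with 0.6 mL 8% acetic acid at 24 h and 4 h before endotracheal challenge with 50 mL P. haemolytica B280PA (~5 × 10^8 cfu/mL). im dosing of 2.5% or 5% solution in sterile water, day 0 and day 1 (SID × 2). Clinical signs and temperature recorded days 0–5; lungs scored and cultured. MED = lowest dose giving significant (65%) reduction of lung pathology.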

Pasteurella multocida [26] = experiment: In vivo protective dose was evaluated against Pasteurella multocida (59A006) in mouse(po); assay type: functional; conditions: read-out: PD50; method in brief: as §4
Escherichia coli [27] = experiment: In vivo protective dose was evaluated against Escherichia coli (51A266) in mouse(po); assay type: functional; conditions: read-out: PD50; method in brief: as §4
[28] = system: Actinobacillus pleuropneumoniae; experiment: Compound was evaluated for minimum effective dose against Actinobacillus pleuropneumonia, peroral dose administration; assay type: functional; conditions: po, read-out: MED
Method in brief: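 Cross-bred swine, 8.5–12.5 kg; intranasal challenge with A. pleuropneumoniae strain B316HM, grown overnight on enriched BHI agar at 37 °C in 5–10% CO2 and standardized by OD to 10^9 cfu/mL, three 1-mL increments per nostril. Single treatment (SID × 1): im 1% or 2.5% solution in sterile water into ham within 1 h of challenge, or oral gavage of 0.5% solution in sterile water.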

[29] = system: Actinobacillus pleuropneumoniae; experiment: Dose was evaluated for minimum effective dose actinobacillus pleuropneumonia, intramuscular dose administration; conditions: im, read-out: MED
Salmonella enterica [30] = experiment: In vivo protective dose was evaluated against Salmonella choleraesuis (58B010) in mouse(po); assay type: functional; conditions: read-out: PD50; method in brief: as §4
Mannheimia haemolytica [31] = experiment: Dose was evaluated for minimum effective dose Pasteurella haemolytica, intramuscular dose administration; assay type: functional; conditions: im, read-out: MED; method in brief: as §5
[32] = system: Actinobacillus pleuropneumoniae; experiment: Compound was evaluated for minimum effective dose Actinobacillus pleuropneumonia, peroral dose administration; assay type: functional; conditions: po, read-out: MED; method in brief: as §5

SMILES: CN1C[C@@H]2C[C@H]1CN2c1c(F)cc2c(=O)c(C(=O)O)cn(-c3ccc(F)cc3)c2c1Cl
- MIC (Escherichia coli [1]): 0.78 µg/mL (≈ 1.75 µM)
- MIC (Pasteurella multocida [2]): 0.05 µg/mL (≈ 0.112 µM)
- MIC (Staphylococcus aureus [3]): 0.78 µg/mL (≈ 1.75 µM)
- MIC (Phocaeicola vulgatus): > 3.13 µg/mL
- MIC [4]: 0.78 µg/mL (≈ 1.75 µM)
- MIC [5]: > 3.13 µg/mL
- MIC (Salmonella enterica [6]): 1.56 µg/mL (≈ 3.5 µM)
- MIC [7]: 0.78 µg/mL (≈ 1.75 µM)
- MIC (Trueperella pyogenes): > 3.13 µg/mL
- MIC (Clostridium perfringens): 0.78 µg/mL (≈ 1.75 µM)
- minimum concentration inducing gyrase-mediated DNA cleavage (Escherichia coli [8]): 1.56 µg/mL
- MIC [9]: > 1.56 µg/mL

SMILES: CN1C[C@@H]2C[C@H]1CN2c1c(F)cc2c(=O)c(C(=O)O)cn(C3CC3)c2c1Cl
- MIC (Pasteurella multocida [10]): < 0.05 µg/mL
- MIC (Escherichia coli [11]): 0.19 µg/mL (≈ 0.485 µM)
- MIC [12]: 0.39 µg/mL (≈ 0.995 µM)
- MIC (Phocaeicola vulgatus): 0.78 µg/mL (≈ 1.99 µM)
- MIC [4]: < 0.05 µg/mL
- MIC (Staphylococcus aureus [13]): 0.1 µg/mL (≈ 0.255 µM)
- MIC (Salmonella enterica [14]): < 0.05 µg/mL
- MIC [5]: 6.25 µg/mL (≈ 16 µM)
- MIC (Escherichia coli [15]): < 0.05 µg/mL
- MIC (Trueperella pyogenes): 0.39 µg/mL (≈ 0.995 µM)
- MIC (Clostridium perfringens): 0.2 µg/mL (≈ 0.51 µM)

SMILES: CCn1cc(C(=O)O)c(=O)c2cc(F)c(N3C[C@H]4CC[C@@H](C3)N4C)cc21
- MIC (Pasteurella multocida [10]): 0.2 µg/mL (≈ 0.556 µM)
- ED50 (Escherichia coli [16]): 2.23 mg/kg
- ED50 (Pasteurella multocida [17]): 2.21 mg/kg
- minimal effective dose (Mannheimia haemolytica [18]): 1.2 mg/kg
- minimal effective dose [19]: 5 mg/kg
- MIC [12]: > 1.56 µg/mL
- MIC (Phocaeicola vulgatus): > 3.13 µg/mL
- MIC [4]: 0.78 µg/mL (≈ 2.17 µM)
- MIC (Staphylococcus aureus [13]): 0.2 µg/mL (≈ 0.556 µM)
- MIC (Salmonella enterica [14]): 0.78 µg/mL (≈ 2.17 µM)
- ED50 (Pasteurella multocida [20]): 1.31 mg/kg
- MIC [5]: 3.13 µg/mL (≈ 8.71 µM)
- MIC (Escherichia coli [15]): 0.78 µg/mL (≈ 2.17 µM)
- MIC [7]: 0.39 µg/mL (≈ 1.09 µM)
- MIC (Trueperella pyogenes): > 3.13 µg/mL
- MIC (Clostridium perfringens): 0.39 µg/mL (≈ 1.09 µM)
- minimal effective dose [21]: 0.6 mg/kg
- minimum concentration inducing gyrase-mediated DNA cleavage (Escherichia coli [8]): 3.12 µg/mL

SMILES: CCn1cc(C(=O)O)c(=O)c2cc(F)c(N3CCN4CCC3CC4)cc21 [BINFLOXACIN]
- MIC (Pasteurella multocida [10]): 0.05 µg/mL (≈ 0.139 µM)
- ED50 (Escherichia coli [16]): 1.1 mg/kg
- MIC [12]: 1.56 µg/mL (≈ 4.34 µM)
- solubility [22]: 49 µg/mL (≈ 136 µM)
- MIC (Phocaeicola vulgatus): > 3.13 µg/mL
- MIC [4]: 0.05 µg/mL (≈ 0.139 µM)
- MIC (Staphylococcus aureus [13]): 0.39 µg/mL (≈ 1.09 µM)
- MIC (Salmonella enterica [14]): 0.2 µg/mL (≈ 0.556 µM)
- ED50 (Pasteurella multocida [23]): 0.63 mg/kg
- MIC [5]: 1.56 µg/mL (≈ 4.34 µM)
- minimal effective dose [24]: 0.3 mg/kg
- minimal effective dose (Mannheimia haemolytica [25]): 0.3 mg/kg
- MIC (Escherichia coli [15]): 0.2 µg/mL (≈ 0.556 µM)
- MIC [7]: 0.1 µg/mL (≈ 0.278 µM)
- ED50 (Pasteurella multocida [26]): 1.9 mg/kg
- MIC (Trueperella pyogenes): 3.13 µg/mL (≈ 8.71 µM)
- ED50 (Escherichia coli [27]): 10.2 mg/kg
- MIC (Clostridium perfringens): 0.1 µg/mL (≈ 0.278 µM)
- minimal effective dose [28]: 2.5 mg/kg
- minimum concentration inducing gyrase-mediated DNA cleavage (Escherichia coli [8]): 1.56 µg/mL

SMILES: CN1C[C@@H]2C[C@H]1CN2c1cc2c(cc1F)c(=O)c(C(=O)O)cn2C1CC1 [DANOFLOXACIN]
- minimal effective dose [29]: 0.15 mg/kg
- MIC (Pasteurella multocida [10]): 0.01 µg/mL (≈ 0.028 µM)
- MIC [12]: 0.78 µg/mL (≈ 2.18 µM)
- MIC (Phocaeicola vulgatus): 3.13 µg/mL (≈ 8.76 µM)
- MIC [4]: 0.05 µg/mL (≈ 0.14 µM)
- ED50 (Salmonella enterica [30]): 1.12 mg/kg
- MIC (Staphylococcus aureus [13]): 0.39 µg/mL (≈ 1.09 µM)
- MIC (Salmonella enterica [14]): 0.05 µg/mL (≈ 0.14 µM)
- MIC [5]: 0.39 µg/mL (≈ 1.09 µM)
- MIC (Escherichia coli [15]): 0.05 µg/mL (≈ 0.14 µM)
- minimal effective dose (Mannheimia haemolytica [31]): 0.15 mg/kg
- MIC [7]: 0.05 µg/mL (≈ 0.14 µM)
- ED50 (Pasteurella multocida [26]): 0.31 mg/kg
- MIC (Trueperella pyogenes): > 3.13 µg/mL
- ED50 (Escherichia coli [27]): 0.4 mg/kg
- MIC (Clostridium perfringens): 0.2 µg/mL (≈ 0.56 µM)
- minimal effective dose [32]: 0.6 mg/kg
- minimum concentration inducing gyrase-mediated DNA cleavage (Escherichia coli [8]): 0.78 µg/mL
